Experimental data published in ChEMBL document CHEMBL1154278, “Cassiarins C-E, antiplasmodial alkaloids from the flowers of Cassia siamea” (J Nat Prod, 2009).

Key:
HL-60 (Homo sapiens) = test: Cytotoxicity against human HL-60 cells
Plasmodium falciparum = test: Antimalarial activity against Plasmodium falciparum 3D7 by Giemsa staining; format: functional, organism-based
Summary of the method: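 P. falciparum 3D7 clone grown in human erythrocyte culture (Trager–Jensen) in 24-well plates. Compounds dissolved in DMSO (final <0.5%) and diluted in RPMI 1640 with 10% human plasma, 25 mM HEPES and 25 mM NaHCO₃ to final 10, 1, 0.1, 0.01, 0.001 µg/mL. Growth read from MeOH-fixed, Giemsa-stained smears; IC50 = 50% growth inhibition versus untreated control.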

Row | Structure (SMILES) | IC50 (HL-60 (Homo sapiens)) [µM] | IC50 (Plasmodium falciparum) [µM]
1 | Cc1cc2cc(=O)cc3oc(C)cc(o1)c23 [ANHYDROBARAKOL] | > 100 | 4.7
2 | Cc1cc2c3c(cc(=O)cc-3o1)CC(C)O2 (configuration not stated) | > 100 | 2.3
3 | Cc1cc2cc(O)cc3c2c(n1)CC(C)O3 (configuration not stated) [CASSIARIN C] | > 100 | 24.2
4 | CC(=O)Cc1cc(O)cc2oc(C)cc(=O)c12 | > 100 | 8.6
5 | CC(=O)Cc1cc(O)cc2oc(CC3(C)Cc4nc(C)cc5cc(O)cc(c45)O3)cc(=O)c12 (configuration not stated) [CASSIARIN D] | > 100 | 3.6
6 | Cc1cc2cc(O)cc3c2c(n1)C=C(CC1(C)Cc2nc(C)cc4cc(O)cc(c24)O1)O3 (configuration not stated) [CASSIARIN E] | > 100 | 7.3
